PMC11255784 (RSC Advances, 2024)

Assays:
[1] = test system: Mtb H37Rv strain; experiment: Anti-TB activity, Microplate Alamar Blue Assay; format: cell-based, Mycobacterium tuberculosis; conditions: MABA, triplicates
[2] = test system: HEK293T cells; experiment: Cytotoxicity studies on HEK293T cell line; format: cell-based, human; conditions: for Selective index (SI): HEK293T IC50 versus MIC against Mtb H37Rv; for IC50: Homo sapiens, HEK-293T, read-out: IC50 (HEK293T)
Outline: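 Normal human embryonic kidney HEK293T cells were exposed to test compounds over a dose range of 7 to 2000 μM, and cell proliferation was read as OD at 450 nm to give IC50.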

[3] = test system: Mtb H37Rv; conditions: cited from earlier work
[4] = Mycobacterium tuberculosis, H37RV

Row | Compound | MIC [1, 4] | also measured
1 | 2-(4-(Phenylglycyl) piperazin-1-yl)-1,8-naphthyridine-3-carbonitrile [ANC-1] |  | MIC [1]: 25 µg/mL; MIC ([1]; value in brackets): 67.12 µM
2 | N#Cc1cc2cccnc2nc1N1CCN(CC(=O)Nc2ccccc2)CC1 [ANA-1, 2-(4-(3-Cyano-1,8-naphthyridin-2-yl)piperazin-1-yl)-N-phenylacetamide] | 12.5 µg/mL | Selective index (SI) [2]: 17; IC50 [2]: 580 ± 20.2 µM
3 | CCc1ccc(NC(=O)CN2CCN(c3nc4ncccc4cc3C#N)CC2)cc1 [ANA-2, 2-(4-(3-Cyano-1,8-naphthyridin-2-yl)piperazin-1-yl)-N-(4-ethylphenyl)acetamide] | 25 µg/mL | 
4 | Cc1ccc(NC(=O)CN2CCN(c3nc4ncccc4cc3C#N)CC2)cc1C [ANA-3, 2-(4-(3-Cyano-1,8-naphthyridin-2-yl)piperazin-1-yl)-N-(3,4-dimethylphenyl)acetamide] | 25 µg/mL | 
5 | N#Cc1cc2cccnc2nc1N1CCN(CC(=O)Nc2ccc(F)cc2)CC1 [ANA-4, 2-(4-(3-Cyano-1,8-naphthyridin-2-yl)piperazin-1-yl)-N-(4-fluorophenyl)acetamide] | 25 µg/mL | 
6 | N#Cc1cc2cccnc2nc1N1CCN(CC(=O)Nc2ccc(Br)cc2)CC1 [ANA-5, N-(4-Bromophenyl)-2-(4-(3-cyano-1,8-naphthyridin-2-yl)piperazin-1-yl)acetamide] | 25 µg/mL | 
7 | N#Cc1cc2cccnc2nc1N1CCN(CC(=O)Nc2ccccc2F)CC1 [ANA-6, 2-(4-(3-Cyano-1,8-naphthyridin-2-yl)piperazin-1-yl)-N-(2-fluorophenyl)acetamide] | 12.5 µg/mL | Selective index (SI) [2]: 23; IC50 [2]: 753 ± 7.63 µM
8 | N#Cc1cc2cccnc2nc1N1CCN(CC(=O)Nc2ccccc2[N+](=O)[O-])CC1 [ANA-7, 2-(4-(3-Cyano-1,8-naphthyridin-2-yl)piperazin-1-yl)-N-(2-nitrophenyl)acetamide] | 12.5 µg/mL | Selective index (SI) [2]: 19; IC50 [2]: 571.2 ± 4.45 µM
9 | N#Cc1cc2cccnc2nc1N1CCN(CC(=O)Nc2cccc(C(F)(F)F)c2)CC1 [ANA-8, 2-(4-(3-Cyano-1,8-naphthyridin-2-yl)piperazin-1-yl)-N-(3(trifluoromethyl)phenyl)acetamide] | 12.5 µg/mL | 
10 | N#Cc1cc2cccnc2nc1N1CCN(CC(=O)Nc2ccc(F)c(F)c2)CC1 [ANA-9, 2-(4-(3-Cyano-1,8-naphthyridin-2-yl)piperazin-1-yl)-N-(3,4-difluorophenyl)acetamide] | 25 µg/mL | 
11 | N#Cc1cc2cccnc2nc1N1CCN(CC(=O)Nc2cccc([N+](=O)[O-])c2)CC1 [ANA-10, 2-(4-(3-Cyano-1,8-naphthyridin-2-yl)piperazin-1-yl)-N-(3-nitrophenyl)acetamide] | 12.5 µg/mL | 
12 | N#Cc1cc2cccnc2nc1N1CCN(CC(=O)Nc2ccc([N+](=O)[O-])cc2)CC1 [ANA-11, 2-(4-(3-Cyano-1,8-naphthyridin-2-yl)piperazin-1-yl)-N-(4-nitrophenyl)acetamide] | 25 µg/mL | 
13 | N#Cc1cc2cccnc2nc1N1CCN(C(=O)c2ccc([N+](=O)[O-])o2)CC1 [ANA-12, 2-(4-(5-Nitrofuran-2-carbonyl)piperazin-1-yl)-1,8-naphthyridine-3-carbonitrile] | 6.25 µg/mL | Selective index (SI) [2]: 27; IC50 [2]: 451 ± 20.2 µM
14 | CCc1ccc(NCC(=O)N2CCN(c3nc4ncccc4cc3C#N)CC2)cc1 [ANC-2, 2-(4-((4-Ethylphenyl)glycyl)piperazin-1-yl)-1,8-naphthyridine-3-carbonitrile] | 12.5 µg/mL | Selective index (SI) [2]: 11; IC50 [2]: 330 ± 3.4 µM
15 | Cc1ccc(NCC(=O)N2CCN(c3nc4ncccc4cc3C#N)CC2)cc1C [ANC-3, 2-(4-((3,4-Dimethylphenyl)glycyl)piperazin-1-yl)-1,8-naphthyridine-3-carbonitrile] | 50 µg/mL | 
16 | N#Cc1cc2cccnc2nc1N1CCN(C(=O)CNc2ccc(F)cc2)CC1 [ANC-5, 2-(4-((4-Fluorophenyl)glycyl)piperazin-1-yl)-1,8-naphthyridine-3-carbonitrile] | 25 µg/mL | 

Row | Compound | MIC [1, 4] | also measured
17 | N#Cc1cc2cccnc2nc1N1CCN(C(=O)CNc2ccc(Cl)cc2)CC1 [ANC-6, 2-(4-((4-Chlorophenyl)glycyl)piperazin-1-yl)-1,8-naphthyridine-3-carbonitrile] | 25 µg/mL | 
18 | N#Cc1cc2cccnc2nc1N1CCN(C(=O)CNc2ccc(Br)cc2)CC1 [ANC-7, 2-(4-((4-Bromophenyl)glycyl)piperazin-1-yl)-1,8-naphthyridine-3-carbonitrile] | 25 µg/mL | 
19 | N#Cc1cc2cccnc2nc1N1CCN(C(=O)CNc2ccccc2F)CC1 [ANC-8, 2-(4-((2-Fluorophenyl)glycyl)piperazin-1-yl)-1,8-naphthyridine-3-carbonitrile] | 25 µg/mL | 
20 | N#Cc1cc2cccnc2nc1N1CCN(C(=O)CNc2ccccc2I)CC1 [ANC-9, 2-(4-((2-Iodophenyl)glycyl)piperazin-1-yl)-1,8-naphthyridine-3-carbonitrile] | 25 µg/mL | 
21 | N#Cc1cc2cccnc2nc1N1CCN(C(=O)CNc2ccc(Br)cc2[N+](=O)[O-])CC1 [ANC-10, 2-(4-((4-Bromo-2-nitrophenyl)glycyl)piperazin-1-yl)-1,8-naphthyridine-3-carbonitrile] | > 50 µg/mL | 
22 | N#Cc1cc2cccnc2nc1N1CCN(C(=O)CNc2cccc(Cl)c2)CC1 [ANC-11, 2-(4-((3-Chlorophenyl)glycyl)piperazin-1-yl)-1,8-naphthyridine-3-carbonitrile] | 50 µg/mL | 
23 | N#Cc1cc2cccnc2nc1N1CCN(C(=O)CNc2cccc(C(F)(F)F)c2)CC1 [ANC-12, 2-(4-((3-(Trifluoromethyl)phenyl)glycyl)piperazin-1-yl)-1,8-naphthyridine-3-carbonitrile] | 25 µg/mL | 
24 | N#Cc1cc2cccnc2nc1N1CCN(C(=O)CNc2ccc(Cl)cc2Cl)CC1 [ANC-13, 2-(4-((2,4-Dichlorophenyl)glycyl)piperazin-1-yl)-1,8-naphthyridine-3-carbonitrile] | 50 µg/mL | 
25 | N#Cc1cc2cccnc2nc1N1CCN(C(=O)CNc2ccc(F)c(F)c2)CC1 [ANC-14, 2-(4-((3,4-Difluorophenyl)glycyl)piperazin-1-yl)-1,8-naphthyridine-3-carbonitrile] | > 50 µg/mL | 
26 | N#Cc1cc2cccnc2nc1N1CCNCC1 [ANI-1, 2-(Piperazin-1-yl)-1,8-naphthyridine-3-carbonitrile] | 25 µg/mL | 
27 | N#Cc1cc2cccnc2nc1N1CCN(C(=O)CCl)CC1 [ANI-2, 2-(4-(2-Chloroacetyl)piperazin-1-yl)-1,8-naphthyridine-3-carbonitrile] | 25 µg/mL | 
28 | CC[C@@H](CO)NCCN[C@@H](CC)CO [Ethambutol, reference compound] | 6.25 µg/mL | 
29 | NNC(=O)c1ccncc1 [Isoniazid, reference compound] | 0.36 µg/mL | 
30 | CO[C@H]1/C=C/O[C@@]2(C)Oc3c(C)c(O)c4c(O)c(c(/C=N/N5CCN(C)CC5)c(O)c4c3C2=O)NC(=O)/C(C)=C\C=C\[C@H](C)[C@H](O)[C@@H](C)[C@@H](O)[C@@H](C)[C@H](OC(C)=O)[C@@H]1C [Rifampicin, reference compound] | 3.13 µg/mL | inhibition against Mtb H37Rv [3]: 98%
31 | Nc1ccc(C(=O)O)c(O)c1 [p-Amino salicylic acid, reference compound] | 12.5 µg/mL | 
